Results as given in ChEMBL document CHEMBL3853352, “Anti-tubercular activities of 5,6,7,8-tetrahydrobenzo[4,5]thieno[2,3-d]pyrimidin-4-amine analogues endowed with high activity toward non-replicative Mycobacterium tuberculosis” (Bioorg Med Chem, 2016).
In brackets after ≈: the same amount, converted by molar mass.

Assays:
[1] = tested on: Mycobacterium tuberculosis; assay: Antimycobacterial activity against Mycobacterium tuberculosis H37Rv after 7 days by MABA; type: functional; settings: 168 h
Summary of the method: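 M. tuberculosis H37Rv inoculum taken from fresh LJ medium, resuspended in 7H9-S (7H9, 0.1% casitone, 0.5% glycerol, OADC), adjusted to McFarland No. 1 and diluted 1:20. Serial two-fold drug dilutions in 7H9-S, with growth and sterile controls. Incubated 7 days at 37 °C in normal atmosphere, then alamar blue added and incubated overnight. MIC = lowest concentration preventing the blue-to-pink change.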

[2] = Cytotoxicity against mouse RAW264.7 cells assessed as inhibition of cell proliferation at 50 ug/ml after 48 hrs by MTT assay; type: toxicity
Summary of the method: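 RAW 264.7 mouse macrophages grown in RPMI with 10% FBS and penicillin/streptomycin, then seeded at about 5000 cells/well on poly-L-lysine-coated plates. Pre-incubated 24 h at 37 °C, 5% CO2, then exposed to compound for 48 h. MTT (0.5 mg/ml) added for 3 h and formazan read at 595 nm.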

[3] = molecular target: T1, L-lysine-epsilon aminotransferase (Mycobacterium tuberculosis) (UniProt P9WQ77); assay: Inhibition of Mycobacterium tuberculosis LAT at 25 uM
T1 sequence (whole entry): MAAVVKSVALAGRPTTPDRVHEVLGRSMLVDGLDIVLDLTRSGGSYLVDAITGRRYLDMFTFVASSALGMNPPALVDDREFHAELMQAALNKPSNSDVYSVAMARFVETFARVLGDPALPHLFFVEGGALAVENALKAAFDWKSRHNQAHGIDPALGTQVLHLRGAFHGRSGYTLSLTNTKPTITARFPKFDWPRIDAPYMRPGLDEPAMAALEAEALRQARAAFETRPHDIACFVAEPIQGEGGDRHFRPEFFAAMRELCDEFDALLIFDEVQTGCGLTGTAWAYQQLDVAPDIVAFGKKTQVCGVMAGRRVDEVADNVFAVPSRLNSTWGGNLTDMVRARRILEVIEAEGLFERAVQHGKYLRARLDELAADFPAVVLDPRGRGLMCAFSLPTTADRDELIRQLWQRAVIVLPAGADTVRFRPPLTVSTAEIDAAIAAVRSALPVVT

[4] = tested on: Mycobacterium tuberculosis H37Rv; assay: Inhibition of Mycobacterium tuberculosis ADH assessed as decrease in conversion of L-alanine to pyruvate at 25 uM by measuring NADH by spectrophotometry
[5] = tested on: Mycobacterium tuberculosis; assay: Antimycobacterial activity against dormant stage of Mycobacterium tuberculosis H37Rv assessed as reduction in bacterial growth under nutrient starved conditions at 10 ug/ml for 7 days measured after 28 days; type: functional
Summary of the method: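 H37Rv grown in 7H9/OADC, washed twice and resuspended in PBS, then held in sealed bottles at 37 °C for 6 weeks. Starved cultures exposed to compound at 10 ug/ml for 7 days. Cells diluted 10-fold serially to 10^-6 in 7H9/OADC and plated in triplicate. Incubated 28 days at 37 °C without agitation; wells with visible growth scored positive and MPN calculated.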

[6] = Inhibition of Mycobacterium tuberculosis ADH assessed as decrease in conversion of L-alanine to pyruvate by measuring NADH by spectrophotometry; parameters: species or system Mycobacterium tuberculosis H37Rv
Summary of the method: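 Mtb L-AlaDH oxidative deamination of L-alanine to pyruvate at 37 °C. NADH formation read at 340 nm. Compounds tested from 25 µM to 0.5 µM. Background read from the reaction mixture without enzyme. IC50 values calculated from the concentration series.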

Row | Structure (SMILES) | MIC [1] [µM] | inhibition at 48 h, 50 ug/ml [2] [%] | inhibition [3] [%] | inhibition [4] [%] | fold change (FC) [5] | IC50 [6] [µM]
1 | CCc1nc(Nc2ccc(C)cc2C)c2c3c(sc2n1)CCCC3 | 74.1 (≈ 25 µg/mL) | 9.65 | < 50 | 50 | >1 | 7.41
2 | c1ccc(CCNc2nc(C3CC3)nc3sc4c(c23)CCCC4)cc1 | 35.8 (≈ 12.5 µg/mL) | 17.4 | < 50 | 50 |  | 17
3 | Clc1ccc(Nc2nc(-c3ccccc3)nc3sc4c(c23)CCCC4)cc1 | 63.8 (≈ 25 µg/mL) | 20.8 | < 50 | 50 | >1 | 2.72
4 | c1ccc(Nc2nc(C3CC3)nc3sc4c(c23)CCCC4)cc1 | 9.72 (≈ 3.12 µg/mL) | 8.8 | < 50 |  |  | > 25
5 | CCc1nc(Nc2ccccc2)c2c3c(sc2n1)CCCC3 | 20.2 (≈ 6.25 µg/mL) | 7.82 | < 50 | 50 | >1 | 15.1
6 | Fc1ccc(Nc2nc(C3CC3)nc3sc4c(c23)CCCC4)cc1 | 36.8 (≈ 12.5 µg/mL) | 4.82 | < 50 |  | >1 | 8.91
7 | Cc1ccc(Nc2nc(-c3ccccc3)nc3sc4c(c23)CCCC4)cc1 | 33.6 (≈ 12.5 µg/mL) | 41.1 | < 50 | 50 | >1 | 7.97
8 | Fc1ccc(Nc2nc(-c3ccccc3)nc3sc4c(c23)CCCC4)cc1 | 33.3 (≈ 12.5 µg/mL) | 33.4 | < 50 | 50 |  | 12.2
9 | Cc1ccc(Nc2nc(C3CC3)nc3sc4c(c23)CCCC4)c(C)c1 | 71.5 (≈ 25 µg/mL) | 23.9 | < 50 | 50 | >1 | 9
10 | CCc1nc(Nc2ccc(Br)cc2)c2c3c(sc2n1)CCCC3 | 32.2 (≈ 12.5 µg/mL) | 12.6 | < 50 | 50 | >1 | 6.54
11 | CCc1nc(NCc2ccccc2)c2c3c(sc2n1)CCCC3 | 38.6 (≈ 12.5 µg/mL) | 7.05 | < 50 | 50 | >1 | 6.03
12 | CC[C@@H](CO)NCCN[C@@H](CC)CO [ETHAMBUTOL] | 7.64 (≈ 1.56 µg/mL) |  |  |  |  | > 25
13 | Cc1ccc(C)c(Nc2nc(-c3ccccc3)nc3sc4c(c23)CCCC4)c1 | 2.02 (≈ 0.779 µg/mL) | 3.23 | < 50 | 50 | >1 | 5.82
14 | Cc1ccc(Nc2nc(-c3ccccc3)nc3sc4c(c23)CCCC4)c(C)c1 | 16.2 (≈ 6.25 µg/mL) | 7.97 | < 50 | 50 | >1 | 9.96
15 | COc1ccc(Nc2nc(-c3ccccc3)nc3sc4c(c23)CCCC4)cc1 | 16.1 (≈ 6.25 µg/mL) | 28.2 | < 50 | 50 | >1 | 8.72
16 | CCc1nc(Nc2ccc(OC)cc2)c2c3c(sc2n1)CCCC3 | 73.7 (≈ 25 µg/mL) | 15.2 | < 50 | 50 | >1 | 4.68
17 | CCc1nc(Nc2c(C)cccc2C)c2c3c(sc2n1)CCCC3 | 18.5 (≈ 6.25 µg/mL) | 26.5 | < 50 | 50 | >1 | 5.02
18 | c1ccc(Nc2nc(-c3ccccc3)nc3sc4c(c23)CCCC4)cc1 | 4.36 (≈ 1.56 µg/mL) | 7.15 | < 50 | 50 | >1 | 11.4
